Shown are actives, neighbours in structure and some others; about 3.3% of the full set was active somewhere.
Exocytosis inh – blocks lytic granule exocytosis. TALL-104 LAMP-1 surface exposure, flow cytometry; cells stimulated with thapsigargin and PMA. inhibition, % at 10 µM. 360,000 tested, 0.66% active;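 active means inhibition above about 55%, limit read from the data; inconclusive means no clear call, values can overlap the other calls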
ATG4B inhibitor – ATG4B (human) cysteine protease inhibition | Q9Y4P1 | ATG4B cleavage of LC3-PLA2, NBD-HPC fluorescence, 1 h | inhibition, % at 8.33 µM | 340,000 tested, 0.51% active | AID 504462; in the data active means inhibition above about 40%
Arr AP2 block – human beta-arrestin and AP2 interaction inhibition | FITC-arrestin peptide / GST-AP2 beads, flow cytometry; AP2 beta2 appendage carries R879A mutation | inhibition, % at 10 µM | 340,000 tested, 0.31% active | AID 504490;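 active means inhibition above a set limit, near 3 SD of compounds lacking own fluorescence, cut at about 54% in these data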
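Measured by: flow cytometry, FL1 (488/535 nm); Material: AP2 appendage R879A on GSH beads; Evaluation: percent response; Timing: pre-incubation 12 min, peptide binding 1 h, room temperature; Also added: 50 nM FITC-arrestin peptide; Medium: PBS with 0.05% Tween 20 and 0.1% BSA.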
Myeloid diff 2 – compounds promoting myeloid differentiation; ER-HoxA9 myeloid progenitors, lysozyme-GFP differentiation, flow cytometry; AID 624256; calls only at 10 µM; 360,000 tested, 1% active;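 active means normalized GFP-positive differentiation at or above the plate's own cutoff, the solvent-only control mean plus 3 SD; inconclusive means no clear call, values can overlap the other calls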;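 further: cells exposed to compound for four days before flow analysis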
NRP1-CendR mod – NRP-1/CendR interaction modulation | 360,000 tested, 0.85% active | AID 602438 | FAM-RPARPAR peptide binding to NRP-1, fluorescence polarization | inhibition, % at 25 µM | O14786;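 active means inhibition or corrected inhibition above about 18%, plus a signal ratio from 0.5 to 1.5, limit read from the data, passing the limit was not always enough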
ABCB6 inh MLPCN – blocks the human ABCB6 transporter; 360,000 tested, 0.19% active; fluorescence ratio to DMSO, % at 10 µM; K562-ABCB6 porphyrin accumulation, flow cytometry, 1 h; stronger effect = lower value;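 active means fluorescence ratio to DMSO below 75%, the collection mean minus 3 SD; inconclusive means too few cells collected in the well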;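 further: signal is porphyrin accumulated inside mitochondria; lower ratio means ABCB6 inhibition with less porphyrin fluorescence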
Each line names hits and unclear results; the compound was inactive in the other large screens.

Nc1nnc(Cc2ccc(Cl)cc2)s1	none
CCCCN1C(=O)C(CC(=O)NCc2ccco2)CC(C(=O)N(CC)CC)=C1C (centres undefined)	none (no result: ATG4B inhibitor, Arr AP2 block)
O=S(=O)(NCc1ccc(F)cc1)c1ccccc1Br	none
O=C(CC12CC3CC(CC(C3)C1)C2)Nc1nncs1	none
CCCN1CCc2c(sc(NC(=O)c3ccc(S(=O)(=O)N4CCN(C(=O)OCC)CC4)cc3)c2C(N)=O)C1	Myeloid diff 2 active
Cc1cc(N2CCN(C(=O)c3ccco3)CC2)n2nc(-c3cccc(F)c3)cc2n1	Myeloid diff 2 active
N#Cc1c(-c2ccco2)nc(NCC2CCCO2)[nH]c1=O (centres undefined)	NRP1-CendR mod 27
COc1cc(C=C2C(=O)c3ccccc3C2=O)cc(OC)c1	Myeloid diff 2 active
COc1ccc(-c2nc3ccc(C)cn3c2NCc2ccccc2)cc1SC1CCCCC1	Exocytosis inh 65.2
O=C1C(Cc2ccccc2)S/C(=N/N=C/c2ccco2)N1c1ccccc1 (centres undefined)	none
Cc1ccc(-c2cc(C(=O)N/N=C/c3cccnc3)c3ccccc3n2)cc1C	NRP1-CendR mod 26.4
C=C(C)COc1ccc(-c2n[nH]c(C)c2Oc2ccccc2OC)c(O)c1	Exocytosis inh 74
CCC(=O)Nc1cccc(C(=O)/C=C/c2cccs2)c1	NRP1-CendR mod 27.3
CCc1ccc(N2C(=O)CN(Cc3ccccc3)C2=S)cc1	none
O=C(CSc1nnc(-c2cccs2)n1Cc1ccccc1)NCc1ccc2c(c1)OCO2	NRP1-CendR mod 24
Cc1cccc2nc(C(F)(F)F)nc(=O)n12	none
CCc1ccc(C(=O)COC(=O)c2ccc(Cl)nc2)cc1	none
CN1CCn2cnc(C(=O)Nc3ccc(CNC(=O)OC(C)(C)C)cc3)c2C1=O	none (no result: ATG4B inhibitor, Arr AP2 block)
CCC(C)Sc1cc(-c2nc3cc(C)ccn3c2NC2CCCCC2)ccc1OC (centres undefined)	Myeloid diff 2 active
O=C(OCc1ccccc1)N1CCC2CC1c1cc(-c3cc4ccccc4o3)ccc12 (centres undefined)	none (no result: ATG4B inhibitor, Arr AP2 block)
CCN(CC)C(=O)Cn1c(=O)c2ccccc2n2c(=S)sc(-c3cccc(C)c3)c12	Myeloid diff 2 active
Clc1ccc2c(c1)C(N1CCNCC1)Cc1ccccc1S2 (centres undefined)	Exocytosis inh 73.4
Cc1c(CCOC(=O)CC23CC4CC(CC(C4)C2)C3)sc[n+]1CC(=O)c1ccccc1	none
NC1=CC(=O)C(=O)c2ccccc21	NRP1-CendR mod 29 (no result: Myeloid diff 2)
CC/C=C/C(=O)N1CC2(CC(c3cccc(NC(=O)c4ccccc4)c3)=NO2)C[C@@H]1C(N)=O (some centres undefined)	NRP1-CendR mod 23
CN(CC(=O)Nc1cccc(F)c1)C(=O)Cn1c(=O)oc2ccccc21	NRP1-CendR mod 22.6
C[C@@H](C(=O)NCCc1c[nH]c2ccccc12)[C@@H]1C[C@@]1(C)[C@@H](NC(=O)OCc1ccccc1)c1ccccc1	ABCB6 inh MLPCN 74.0
Cc1ccc(S(=O)(=O)N2CCOCC2)cc1NC(=O)COC(=O)Cc1ccc(Cl)cc1	none
Cc1sc(C(C2C(=O)CC(C)(C)CC2=O)C2C(=O)CC(C)(C)CC2=O)cc1[N+](=O)[O-]	Exocytosis inh 73
Cc1ccc(S(=O)(=O)N2CCC[C@H]2C(=O)NC2CCCCC2)cc1	none
COCCCNc1c2c3c(cccc3[nH]c1=O)C(=O)c1ccccc1-2	Myeloid diff 2 active
S=C(N/N=C1\C2CN3CCN(C2)CC1(c1ccccc1)C3)Nc1ccccc1	none
Cc1ccc2oc3nc(C)c(C(=O)Nc4cccc(C(F)(F)F)c4)cc3c(=O)c2c1	none
C=CCN1C(=O)/C(=C/C=C2/N(CC)c3ccc(S(=O)(=O)N(C)C)cc3N2CC)SC1=S	Myeloid diff 2 active
CCCCCCSc1ccc([C@@H]2[C@H]3C(=O)N(C)C(=O)[C@H]3[C@]3(C(=O)OC)CCCCN23)cc1OC	Myeloid diff 2 active
CCCNC(=O)N1CCN(Cc2ccco2)CC1	none

From PubChem BioAssay
